Source: ChEMBL document CHEMBL1147762, “A new chemical tool for exploring the physiological function of the PDE2 isozyme” (Bioorg Med Chem Lett, 2006)

Key:
[1] = target: Mitogen-activated protein kinase 14 (Homo sapiens) (UniProt Q16539); assay: Inhibition of SAPK2a at 10 uM
[2] = target: Casein kinase I (Homo sapiens) (UniProt Q9HCP0+P78368+P48730+P49674+P48729); assay: Inhibition of CK1 at 10 uM; format: protein assay
[3] = target: Serine/threonine-protein kinase Sgk1 (Homo sapiens) (UniProt O00141); assay: Inhibition of SGK at 10 uM
[4] = target: Phosphorylase kinase (Homo sapiens) (UniProt P15735+P46020+P46019+Q93100+Q16816); assay: Inhibition of PHK at 10 uM; format: protein-complex assay
[5] = Activity against GABA uptake at 10 uM
Summary of the method: (§1)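 Single-concentration screen within a panel of 54 receptors and ion channels, measuring binding or interaction at each target.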

[6] = target: Type-2 angiotensin II receptor (Homo sapiens) (UniProt P50052); assay: Percentage binding to angiotensin II type 2 receptor at 10 uM
[7] = Basolateral Caco-2 cell membrane permeability; format: ADME, cell-based; conditions: human
[8] = target: AMP-activated protein kinase, AMPK (Homo sapiens) (UniProt P54646+O43741+P54619+Q9UGJ0+Q9Y478+Q13131+Q9UGI9); assay: Inhibition of AMPK at 10 uM; format: protein-complex assay
[9] = target: Dual 3',5'-cyclic-AMP and -GMP phosphodiesterase 11A (Homo sapiens, UniProt Q9HCR9); assay: Inhibitory activity against PDE11 by scintillation proximity assay
Summary of the method: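 Phosphodiesterase inhibition run as a scintillation proximity assay, with enzyme at a concentration in the linear range. Values are means of n experiments with standard deviation.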

[10] = target: Phosphodiesterase 1 (Homo sapiens, UniProt P54750+Q01064+Q14123); assay: Inhibitory activity against PDE1 by scintillation proximity assay; format: protein assay
Summary of the method: (§2)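 Phosphodiesterase inhibition run as a scintillation proximity assay, with enzyme at a concentration in the linear range. Final substrate was 1 µM, below one-third of the enzyme K_M, so that IC50 approximates Ki. Values are means of n experiments with standard deviation.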

[11] = tested on: P-glycoprotein (human); assay: Basolateral cell permeability in MDCK with MDR transfectant overexpressing human p-glycoprotein; format: ADME, cell-based; conditions: MDCK-MDR1
[12] = target: RAC-alpha serine/threonine-protein kinase (Homo sapiens) (UniProt P31749); assay: Inhibition of PKBalpha at 10 uM
[13] = target: High affinity cGMP-specific 3',5'-cyclic phosphodiesterase 9A (Homo sapiens, UniProt O76083); assay: Inhibitory activity against PDE9 by scintillation proximity assay
Summary of the method: (§3)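 Scintillation proximity assay for phosphodiesterase inhibition. Enzyme is used at a concentration within the linear range, and its KM was measured. Final substrate concentration is 1 µM, below one-third of KM, so IC50 approximates Ki. Results are means of n experiments with standard deviation.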

[14] = target: Adrenergic receptor alpha-2 (Homo sapiens) (UniProt P08913+P18825+P18089); assay: Percentage binding to adrenergic alpha-2 receptor at 10 uM; format: protein assay
[15] = Volume of distribution in rat; format: ADME, organism-based; conditions: Sprague-Dawley, in vivo, read-out: Vdss
[16] = target: Glutamate receptor ionotropic kainate (Homo sapiens) (UniProt P39086+Q16478+Q16099+Q13002+Q13003); assay: Percentage binding to kainate receptor at 10 uM; format: protein-complex assay
[17] = target: 3',5'-cyclic-AMP phosphodiesterase 4A (Homo sapiens, UniProt P27815); assay: Inhibitory activity against PDE4A by scintillation proximity assay; summary of the method: as §2
[18] = target: Muscarinic acetylcholine receptor M2 (Homo sapiens) (UniProt P08172); assay: Percentage binding to muscarinic M2 at 10 uM
[19] = target: Muscarinic acetylcholine receptor M3 (Homo sapiens) (UniProt P20309); assay: Percentage binding to muscarinic M3 at 10 uM
[20] = target: cAMP-dependent protein kinase (PKA) (Homo sapiens) (UniProt P22694+P17612+P22612); assay: Inhibition of PKA at 10 uM; format: protein assay
[21] = target: Serine/threonine-protein kinase Nek6 (Homo sapiens) (UniProt Q9HC98); assay: Inhibition of NEK6 at 10 uM
[22] = target: Histamine H2 receptor (Homo sapiens) (UniProt P25021); assay: Percentage binding to histamine H2 at 10 uM
[23] = target: Ribosomal protein S6 kinase alpha-5 (Homo sapiens) (UniProt O75582); assay: Inhibition of MSK1 at 10 uM
[24] = target: cGMP-dependent 3',5'-cyclic phosphodiesterase (Homo sapiens, UniProt O00408); assay: Inhibitory activity against PDE2 by scintillation proximity assay; summary of the method: as §2
[25] = target: Kappa-type opioid receptor (Homo sapiens) (UniProt P41145); assay: Percentage binding to opioid kappa at 10 uM
[26] = target: Voltage-dependent L-type calcium channel subunit alpha-1D (Homo sapiens) (UniProt Q01668); assay: Percentage binding to Ca2+ channel D at 10 uM; summary of the method: as §1
[27] = target: Delta-type opioid receptor (Homo sapiens) (UniProt P41143); assay: Percentage binding to opioid delta at 10 uM
[28] = Apical cell permeability in parental MDCK cells
[29] = target: High affinity cAMP-specific and IBMX-insensitive 3',5'-cyclic phosphodiesterase 8A (Homo sapiens, UniProt O60658); assay: Inhibitory activity against PDE8A by scintillation proximity assay; summary of the method: as §3
[30] = target: Adenosine receptor A2a (Homo sapiens) (UniProt P29274); assay: Percentage binding to adenosine A2a receptor at 10 uM
[31] = target: Rho-associated protein kinase 2 (Homo sapiens) (UniProt O75116); assay: Inhibition of ROCK2 at 10 uM
[32] = target: cAMP and cAMP-inhibited cGMP 3',5'-cyclic phosphodiesterase 10A (Homo sapiens, UniProt Q9Y233); assay: Inhibitory activity against PDE10 by scintillation proximity assay; summary of the method: as §2
[33] = Clearance in rat; format: ADME, organism-based; conditions: Sprague-Dawley, in vivo
Summary of the method: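 Sprague–Dawley rats were dosed intravenously at 1 mg/kg in EtOH:PEG 400:H2O (1:4:5) and orally at 30 mg/kg in 0.5% methylcellulose.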

[34] = target: D(4) dopamine receptor (Homo sapiens) (UniProt P21917); assay: Percentage binding to dopamine D4 at 10 uM
[35] = target: Glucocorticoid receptor (Homo sapiens) (UniProt P04150); assay: Percentage binding to glucocorticord receptor at 10 uM
[36] = target: Voltage-dependent L-type calcium channel subunit alpha-1D (Homo sapiens) (UniProt Q01668); assay: Percentage binding to dihydropyridine sensitive Ca2+ channel D at 10 uM; summary of the method: as §1
[37] = target: Adrenergic receptor alpha-1 (Homo sapiens) (UniProt P35348+P25100+P35368); assay: Percentage binding to adrenergic alpha-1 receptor at 10 uM; format: protein assay
[38] = target: Adenosine receptor A1 (Homo sapiens) (UniProt P30542); assay: Percentage binding to adenosine A1 receptor at 10 uM
[39] = target: Dual specificity mitogen-activated protein kinase kinase 1 (Homo sapiens) (UniProt Q02750); assay: Inhibition of MKK1 at 10 uM
[40] = target: Vasopressin V2 receptor (Homo sapiens) (UniProt P30518); assay: Percentage binding to vasopressin V2 at 10 uM
[41] = target: Tyrosine-protein kinase Lck (Homo sapiens) (UniProt P06239); assay: Inhibition of LCK at 10 uM
Sequence of Tyrosine-protein kinase Lck (Homo sapiens) (P06239 2-509 limits assumed): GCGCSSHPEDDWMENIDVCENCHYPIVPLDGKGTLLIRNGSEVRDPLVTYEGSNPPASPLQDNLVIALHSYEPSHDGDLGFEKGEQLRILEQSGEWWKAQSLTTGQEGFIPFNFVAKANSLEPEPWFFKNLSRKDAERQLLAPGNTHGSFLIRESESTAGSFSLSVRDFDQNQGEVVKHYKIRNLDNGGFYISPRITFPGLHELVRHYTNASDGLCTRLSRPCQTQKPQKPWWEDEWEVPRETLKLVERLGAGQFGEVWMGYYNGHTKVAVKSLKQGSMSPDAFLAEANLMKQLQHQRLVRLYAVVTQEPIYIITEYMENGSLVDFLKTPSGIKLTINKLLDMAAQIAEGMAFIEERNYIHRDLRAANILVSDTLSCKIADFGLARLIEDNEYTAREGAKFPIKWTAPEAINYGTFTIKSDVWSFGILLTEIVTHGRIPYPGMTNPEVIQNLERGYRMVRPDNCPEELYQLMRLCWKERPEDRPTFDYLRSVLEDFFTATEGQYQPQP

Sequence of Voltage-dependent L-type calcium channel subunit alpha-1D (Homo sapiens) (Q01668 whole entry): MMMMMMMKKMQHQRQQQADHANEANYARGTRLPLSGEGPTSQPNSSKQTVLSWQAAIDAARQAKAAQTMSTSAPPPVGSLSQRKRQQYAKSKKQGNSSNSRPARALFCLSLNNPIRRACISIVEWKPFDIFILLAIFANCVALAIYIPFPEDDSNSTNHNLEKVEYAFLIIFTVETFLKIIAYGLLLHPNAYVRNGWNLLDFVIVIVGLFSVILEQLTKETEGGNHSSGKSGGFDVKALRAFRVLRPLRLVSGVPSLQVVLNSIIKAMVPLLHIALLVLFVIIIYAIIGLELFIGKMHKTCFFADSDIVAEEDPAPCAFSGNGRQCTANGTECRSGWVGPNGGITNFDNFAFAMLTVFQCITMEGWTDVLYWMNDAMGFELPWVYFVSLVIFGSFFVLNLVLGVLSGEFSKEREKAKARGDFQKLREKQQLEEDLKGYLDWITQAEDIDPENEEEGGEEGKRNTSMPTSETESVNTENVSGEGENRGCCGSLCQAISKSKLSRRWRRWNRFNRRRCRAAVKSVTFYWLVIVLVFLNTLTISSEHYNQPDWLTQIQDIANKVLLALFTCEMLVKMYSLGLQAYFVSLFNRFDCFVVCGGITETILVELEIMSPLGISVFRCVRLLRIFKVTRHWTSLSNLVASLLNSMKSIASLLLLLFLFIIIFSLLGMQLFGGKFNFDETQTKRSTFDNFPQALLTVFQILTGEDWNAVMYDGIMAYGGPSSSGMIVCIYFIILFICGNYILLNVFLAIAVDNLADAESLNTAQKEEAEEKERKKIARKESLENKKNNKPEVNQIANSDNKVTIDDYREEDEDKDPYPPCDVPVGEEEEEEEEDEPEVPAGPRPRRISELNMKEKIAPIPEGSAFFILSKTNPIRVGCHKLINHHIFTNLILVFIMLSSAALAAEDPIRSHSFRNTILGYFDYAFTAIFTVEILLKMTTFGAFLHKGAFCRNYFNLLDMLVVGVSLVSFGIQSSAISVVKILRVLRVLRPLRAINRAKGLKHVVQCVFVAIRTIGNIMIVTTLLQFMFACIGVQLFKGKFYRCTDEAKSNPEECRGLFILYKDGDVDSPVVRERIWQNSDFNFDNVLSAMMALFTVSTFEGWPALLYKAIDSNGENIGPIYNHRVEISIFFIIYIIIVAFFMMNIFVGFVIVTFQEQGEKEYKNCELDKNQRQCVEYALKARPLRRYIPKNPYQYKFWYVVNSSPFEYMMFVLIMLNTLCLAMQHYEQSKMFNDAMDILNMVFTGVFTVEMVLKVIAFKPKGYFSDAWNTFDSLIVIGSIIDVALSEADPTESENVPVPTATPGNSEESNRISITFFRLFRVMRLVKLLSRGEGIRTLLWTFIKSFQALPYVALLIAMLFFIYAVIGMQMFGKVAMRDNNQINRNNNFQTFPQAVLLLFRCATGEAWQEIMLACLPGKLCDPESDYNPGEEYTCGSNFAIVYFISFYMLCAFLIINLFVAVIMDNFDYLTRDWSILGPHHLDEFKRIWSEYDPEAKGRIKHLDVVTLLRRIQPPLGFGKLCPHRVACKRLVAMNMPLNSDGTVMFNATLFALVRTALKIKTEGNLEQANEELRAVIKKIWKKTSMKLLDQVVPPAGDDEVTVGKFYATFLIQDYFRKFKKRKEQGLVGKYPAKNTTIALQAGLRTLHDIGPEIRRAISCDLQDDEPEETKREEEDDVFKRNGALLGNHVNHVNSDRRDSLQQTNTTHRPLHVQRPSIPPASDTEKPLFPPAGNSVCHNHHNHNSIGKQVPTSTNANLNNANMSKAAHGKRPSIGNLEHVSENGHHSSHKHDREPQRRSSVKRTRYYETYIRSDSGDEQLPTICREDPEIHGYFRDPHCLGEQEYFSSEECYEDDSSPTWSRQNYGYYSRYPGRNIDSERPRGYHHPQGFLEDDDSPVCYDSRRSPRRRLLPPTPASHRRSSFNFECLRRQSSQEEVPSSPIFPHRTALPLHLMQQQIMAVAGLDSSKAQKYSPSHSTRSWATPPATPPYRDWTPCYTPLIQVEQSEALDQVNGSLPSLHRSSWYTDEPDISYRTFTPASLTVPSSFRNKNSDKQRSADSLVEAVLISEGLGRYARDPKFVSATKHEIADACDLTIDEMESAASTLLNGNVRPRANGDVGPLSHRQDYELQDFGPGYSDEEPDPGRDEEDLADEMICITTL
Sequence of Delta-type opioid receptor (Homo sapiens) (P41143 whole entry): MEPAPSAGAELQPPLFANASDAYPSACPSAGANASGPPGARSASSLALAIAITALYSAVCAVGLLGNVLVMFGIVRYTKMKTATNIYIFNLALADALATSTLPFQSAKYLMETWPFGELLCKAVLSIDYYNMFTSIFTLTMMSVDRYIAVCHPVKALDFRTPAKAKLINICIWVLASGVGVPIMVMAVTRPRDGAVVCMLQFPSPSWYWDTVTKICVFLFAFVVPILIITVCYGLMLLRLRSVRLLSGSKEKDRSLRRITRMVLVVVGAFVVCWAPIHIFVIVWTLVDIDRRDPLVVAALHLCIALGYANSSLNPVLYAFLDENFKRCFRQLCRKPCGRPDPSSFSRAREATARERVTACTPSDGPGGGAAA
Sequence of D(4) dopamine receptor (Homo sapiens) (P21917 whole entry): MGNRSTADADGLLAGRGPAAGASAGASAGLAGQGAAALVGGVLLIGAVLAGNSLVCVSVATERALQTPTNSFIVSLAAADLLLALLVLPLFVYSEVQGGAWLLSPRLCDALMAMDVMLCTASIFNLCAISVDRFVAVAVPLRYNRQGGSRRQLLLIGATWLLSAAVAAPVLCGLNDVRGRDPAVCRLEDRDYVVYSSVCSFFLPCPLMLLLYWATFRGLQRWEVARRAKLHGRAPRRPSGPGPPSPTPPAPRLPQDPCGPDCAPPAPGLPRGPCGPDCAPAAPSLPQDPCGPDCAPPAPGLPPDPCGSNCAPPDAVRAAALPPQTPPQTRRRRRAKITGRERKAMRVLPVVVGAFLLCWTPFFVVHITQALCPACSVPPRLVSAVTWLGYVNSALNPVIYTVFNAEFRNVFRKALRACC
Sequence of Muscarinic acetylcholine receptor M2 (Homo sapiens) (P08172 whole entry): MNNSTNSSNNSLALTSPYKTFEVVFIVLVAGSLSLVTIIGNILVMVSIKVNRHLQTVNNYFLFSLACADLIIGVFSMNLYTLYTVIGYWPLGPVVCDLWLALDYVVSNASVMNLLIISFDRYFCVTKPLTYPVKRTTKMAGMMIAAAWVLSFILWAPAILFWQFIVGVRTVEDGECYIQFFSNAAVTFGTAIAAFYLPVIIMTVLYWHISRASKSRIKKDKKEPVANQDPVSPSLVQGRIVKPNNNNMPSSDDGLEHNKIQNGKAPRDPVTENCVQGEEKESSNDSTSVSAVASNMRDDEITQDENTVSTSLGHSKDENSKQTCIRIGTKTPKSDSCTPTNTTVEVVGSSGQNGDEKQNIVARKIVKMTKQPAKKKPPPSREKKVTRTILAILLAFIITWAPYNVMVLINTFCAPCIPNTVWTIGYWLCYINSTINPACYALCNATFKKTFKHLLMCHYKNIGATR
Sequence of Dual 3',5'-cyclic-AMP and -GMP phosphodiesterase 11A (Q9HCR9 whole entry): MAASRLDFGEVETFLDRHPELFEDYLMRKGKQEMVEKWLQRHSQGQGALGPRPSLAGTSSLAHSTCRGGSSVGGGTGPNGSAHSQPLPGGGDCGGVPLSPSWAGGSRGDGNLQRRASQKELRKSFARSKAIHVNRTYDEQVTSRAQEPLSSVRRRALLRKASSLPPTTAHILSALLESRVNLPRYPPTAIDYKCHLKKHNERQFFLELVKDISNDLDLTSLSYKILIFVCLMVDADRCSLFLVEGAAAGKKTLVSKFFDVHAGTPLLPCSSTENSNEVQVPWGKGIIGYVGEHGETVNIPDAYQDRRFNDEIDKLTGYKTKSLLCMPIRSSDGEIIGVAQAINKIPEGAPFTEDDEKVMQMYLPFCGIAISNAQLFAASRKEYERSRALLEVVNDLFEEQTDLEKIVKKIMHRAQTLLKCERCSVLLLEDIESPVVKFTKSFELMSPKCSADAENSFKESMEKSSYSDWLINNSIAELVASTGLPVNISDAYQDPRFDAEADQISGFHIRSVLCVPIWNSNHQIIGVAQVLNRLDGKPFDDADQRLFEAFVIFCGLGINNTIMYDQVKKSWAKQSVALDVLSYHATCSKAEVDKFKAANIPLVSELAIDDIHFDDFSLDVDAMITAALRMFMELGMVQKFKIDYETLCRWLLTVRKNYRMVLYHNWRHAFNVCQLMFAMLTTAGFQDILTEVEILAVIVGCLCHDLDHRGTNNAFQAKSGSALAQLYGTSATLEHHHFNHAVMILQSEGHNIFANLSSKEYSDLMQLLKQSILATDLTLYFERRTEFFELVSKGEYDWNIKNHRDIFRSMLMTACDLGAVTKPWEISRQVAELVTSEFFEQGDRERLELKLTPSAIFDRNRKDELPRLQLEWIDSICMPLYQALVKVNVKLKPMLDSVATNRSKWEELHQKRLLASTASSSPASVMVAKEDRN

`CN1C(=O)C(C(=O)Nc2nncs2)c2cc3occc3cc21` (stereo unspecified) showed an inhibition [1] of 0%, an inhibition [2] of 10% and an inhibition [3] of 0%. It also gave an inhibition [4] of 0%, an Activity [5] of 8% and an Activity [6] of 4%. For the same compound, the Papp [7] was 320 nm/s, the inhibition [8] was 8% and the IC50 [9] was 11.6 µM. The IC50 [10] was over 16 µM, the Papp [11] was 46 nm/s and the inhibition [12] was 14%. The IC50 [13] was over 16 µM, the Activity [14] was 16% and the Vd [15] was 0.1 L/kg. The Activity [16] was 0%, the IC50 [17] was over 16 µM and the Activity [18] was 0%. The Activity [19] was 0%, the inhibition [20] was 16% and the inhibition [21] was 7%. It also gave an Activity [22] of 0%, an inhibition [23] of 6% and an IC50 [24] of 0.04 µM. For the same compound, the Activity [25] was 0%, the Activity [26] was 0% and the Activity [27] was 3%. The Papp [28] was 30 nm/s, the IC50 [29] was over 16 µM and the Activity [30] was 24%. It also gave an inhibition [31] of 20%, an IC50 [32] of over 16 µM and a clearance [33] of 0.528 L/h/kg. It also gave an Activity [34] of 0%, an Activity [35] of 0% and an Activity [36] of 0%. For the same compound, the Activity [37] was 0%, the Activity [38] was 16% and the inhibition [39] was 0%. For the same compound, the Activity [40] was 13% and the inhibition [41] was 5%.
